# From ChEMBL document CHEMBL4431391, “Exploration of substituted arylpiperazine-tetrazoles as promising dual norepinephrine and dopamine reuptake inhibitors” (Bioorg Med Chem, 2016)
# Columns and labels:
# Type in all cases: cell-based
# [1] = molecular target: Sodium-dependent noradrenaline transporter (Homo sapiens, UniProt P23975); assay: Inhibition of [3H]-5-norepinephrine reuptake in human NET expressed in HEK293 cells by liquid scintillation counting method
# How it was run: (§1)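 HEK-293 cells grown in FBS-supplemented medium, transfected with human transporter (hDAT or hNET). Uptake of radiolabeled substrate ([3H]-DA for DAT, [3H]-NE for NET) at 20 nM was measured, with inhibition assessed as reduced uptake. Method adapted with slight modification from a literature procedure.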
# [2] = molecular target: Sodium-dependent dopamine transporter (Homo sapiens, UniProt Q01959); assay: Inhibition of [3H]-5-dopamine reuptake in human DAT expressed in HEK293 cells by liquid scintillation counting method; how it was run: as §1
# Sodium-dependent dopamine transporter, sequence (Q01959 whole entry): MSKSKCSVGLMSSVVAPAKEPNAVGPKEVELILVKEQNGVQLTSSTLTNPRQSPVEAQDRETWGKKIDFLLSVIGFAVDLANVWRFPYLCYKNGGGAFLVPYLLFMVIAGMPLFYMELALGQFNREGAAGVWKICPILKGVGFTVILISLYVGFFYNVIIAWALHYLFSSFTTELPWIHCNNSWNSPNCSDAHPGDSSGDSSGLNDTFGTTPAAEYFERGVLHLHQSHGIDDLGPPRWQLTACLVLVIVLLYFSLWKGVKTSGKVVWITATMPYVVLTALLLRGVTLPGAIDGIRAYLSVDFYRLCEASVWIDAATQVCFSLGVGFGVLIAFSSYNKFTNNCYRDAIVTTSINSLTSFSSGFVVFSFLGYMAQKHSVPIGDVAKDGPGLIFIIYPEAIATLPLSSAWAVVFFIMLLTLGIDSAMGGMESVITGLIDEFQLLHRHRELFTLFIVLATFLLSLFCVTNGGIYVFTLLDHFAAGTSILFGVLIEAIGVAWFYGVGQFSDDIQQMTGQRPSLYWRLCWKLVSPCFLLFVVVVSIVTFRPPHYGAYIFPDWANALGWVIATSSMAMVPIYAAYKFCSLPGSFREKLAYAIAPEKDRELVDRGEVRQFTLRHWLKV
# [3] = molecular target: Sodium-dependent serotonin transporter (Homo sapiens, UniProt P31645); assay: Inhibition of [3H]-5-hydroxytryptamine reuptake in human SERT expressed in HEK293 cells by liquid scintillation counting method
# Sodium-dependent serotonin transporter, sequence (P31645 whole entry): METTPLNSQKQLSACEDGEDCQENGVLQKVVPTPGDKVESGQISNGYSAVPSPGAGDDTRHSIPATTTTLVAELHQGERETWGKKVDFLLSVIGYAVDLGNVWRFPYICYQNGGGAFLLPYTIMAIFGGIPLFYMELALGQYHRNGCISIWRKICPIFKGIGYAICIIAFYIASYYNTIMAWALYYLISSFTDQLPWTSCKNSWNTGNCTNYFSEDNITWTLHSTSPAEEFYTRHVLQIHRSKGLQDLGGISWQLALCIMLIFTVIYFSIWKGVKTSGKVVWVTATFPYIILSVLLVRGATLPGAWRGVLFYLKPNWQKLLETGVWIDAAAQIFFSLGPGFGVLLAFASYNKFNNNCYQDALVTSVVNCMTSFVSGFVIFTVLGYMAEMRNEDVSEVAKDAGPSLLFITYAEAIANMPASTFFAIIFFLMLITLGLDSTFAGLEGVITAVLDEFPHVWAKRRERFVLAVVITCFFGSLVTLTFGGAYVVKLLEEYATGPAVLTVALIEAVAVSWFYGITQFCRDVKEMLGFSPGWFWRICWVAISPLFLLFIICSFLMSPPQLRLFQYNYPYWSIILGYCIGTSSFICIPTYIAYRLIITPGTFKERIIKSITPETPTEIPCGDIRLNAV
# Sodium-dependent noradrenaline transporter, sequence (P23975 whole entry): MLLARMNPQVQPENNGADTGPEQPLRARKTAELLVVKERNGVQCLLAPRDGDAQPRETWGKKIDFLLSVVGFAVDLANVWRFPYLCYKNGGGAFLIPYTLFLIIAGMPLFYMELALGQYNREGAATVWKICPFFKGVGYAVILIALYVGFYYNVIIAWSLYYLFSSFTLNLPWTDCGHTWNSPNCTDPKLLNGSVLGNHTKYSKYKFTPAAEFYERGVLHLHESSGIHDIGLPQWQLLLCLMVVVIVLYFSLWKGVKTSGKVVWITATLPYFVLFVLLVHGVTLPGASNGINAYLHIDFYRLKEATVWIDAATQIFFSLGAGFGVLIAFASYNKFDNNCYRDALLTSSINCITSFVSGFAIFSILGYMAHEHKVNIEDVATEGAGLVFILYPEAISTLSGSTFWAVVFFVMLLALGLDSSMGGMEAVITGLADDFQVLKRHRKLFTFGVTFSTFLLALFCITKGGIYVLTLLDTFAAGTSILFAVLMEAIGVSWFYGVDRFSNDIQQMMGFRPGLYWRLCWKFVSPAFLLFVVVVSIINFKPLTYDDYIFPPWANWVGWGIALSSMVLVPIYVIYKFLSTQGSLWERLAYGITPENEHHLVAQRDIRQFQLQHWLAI
SMILES,IC50 [1] [nM],IC50 [2] [nM],IC50 [3] [nM]
Clc1cccc(N2CCN(CCCn3nnnc3C(c3ccccc3)c3ccccc3)CC2)c1,1620,4740,–
c1ccc(C(c2ccccc2)c2nnnn2CCCCN2CCN(c3ncccn3)CC2)cc1,8540,> 10000,> 10000
c1ccc(C(c2ccccc2)c2nnnn2CCCN2CCN(c3ncccn3)CC2)cc1,800,1140,> 10000
COc1ccc(N2CCN(CCCn3nnnc3C(c3ccccc3)c3ccccc3)CC2)cc1,1060,3850,–
COc1ccccc1N1CCN(CCn2nnnc2C(c2ccccc2)c2ccccc2)CC1,> 10000,> 10000,> 10000
Cc1cccc(C)c1N1CCN(CCCn2nnnc2C(c2ccccc2)c2ccccc2)CC1,1720,3720,–
Fc1cccc(F)c1N1CCN(CCCn2nnnc2C(c2ccccc2)c2ccccc2)CC1,510,820,–
Brc1ccc(N2CCN(CCCn3nnnc3C(c3ccccc3)c3ccccc3)CC2)cc1,1200,910,–
Fc1ccc(N2CCN(CCCn3nnnc3C(c3ccccc3)c3ccccc3)CC2)cc1,80,2480,–
FC(F)(F)c1ccc(N2CCN(CCCn3nnnc3C(c3ccccc3)c3ccccc3)CC2)cc1,> 10000,> 10000,–
Clc1cccc(N2CCN(CCCCn3nnnc3C(c3ccccc3)c3ccccc3)CC2)c1Cl,8870,> 10000,> 10000
c1ccc(C(c2ccccc2)c2nnnn2CCN2CCN(c3ncccn3)CC2)cc1,> 10000,> 10000,> 10000
Fc1ccc(C(F)(F)F)cc1N1CCN(CCCn2nnnc2C(c2ccccc2)c2ccccc2)CC1,1090,2250,–
c1ccc(C(c2ccccc2)c2nnnn2CCCN2CCN(c3ccccc3)CC2)cc1,1450,1640,–
c1ccc(C(c2ccccc2)c2nnnn2CCCN2CCN(c3ccccn3)CC2)cc1,920,1430,> 10000
Clc1cccc(N2CCN(CCCn3nnnc3C(c3ccccc3)c3ccccc3)CC2)c1Cl,1100,3040,> 10000
Clc1cccc(N2CCN(CCn3nnnc3C(c3ccccc3)c3ccccc3)CC2)c1Cl,> 10000,> 10000,> 10000

SMILES,IC50 [1] [nM],IC50 [2] [nM],IC50 [3] [nM]
Clc1ccc(N2CCN(CCCn3nnnc3C(c3ccccc3)c3ccccc3)CC2)cc1,460,1200,> 10000
c1ccc(C(c2ccccc2)c2nnnn2CCCCN2CCN(c3ccccn3)CC2)cc1,4700,> 10000,> 10000
Clc1ccc(N2CCN(CCCCn3nnnc3C(c3ccccc3)c3ccccc3)CC2)cc1,> 10000,> 10000,> 10000
COc1ccccc1N1CCN(CCCCn2nnnc2C(c2ccccc2)c2ccccc2)CC1,10000,> 10000,> 10000
Fc1ccc(N2CCN(CCCn3nnnc3C(c3ccccc3)c3ccccc3)CC2)c(F)c1,2160,2900,–
Fc1cccc(N2CCN(CCCn3nnnc3C(c3ccccc3)c3ccccc3)CC2)c1,1890,1470,–
Clc1ccc(N2CCN(CCn3nnnc3C(c3ccccc3)c3ccccc3)CC2)cc1,> 10000,> 10000,> 10000
Clc1ccc(N2CCN(CCCn3nnnc3C(c3ccccc3)c3ccccc3)CC2)cc1Cl,4000,4200,–
FC(F)(F)c1cccc(N2CCN(CCCn3nnnc3C(c3ccccc3)c3ccccc3)CC2)c1,2480,5580,–
Clc1ccc(N2CCN(CCCn3nnnc3C(c3ccccc3)c3ccccc3)CC2)c(Cl)c1,2050,3590,–
Fc1ccccc1N1CCN(CCCn2nnnc2C(c2ccccc2)c2ccccc2)CC1,350,1330,–
COc1ccccc1N1CCN(CCCn2nnnc2C(c2ccccc2)c2ccccc2)CC1,500,1040,> 10000
Fc1cc(Cl)ccc1N1CCN(CCCn2nnnc2C(c2ccccc2)c2ccccc2)CC1,1100,2250,–
Cc1ccc(N2CCN(CCCn3nnnc3C(c3ccccc3)c3ccccc3)CC2)cc1,870,1420,–
Clc1ccccc1N1CCN(CCCn2nnnc2C(c2ccccc2)c2ccccc2)CC1,670,1010,–
c1ccc(C(c2ccccc2)c2nnnn2CCN2CCN(c3ccccn3)CC2)cc1,> 10000,> 10000,> 10000
